# Published values from different studies.
SMILES,organism,test,system,conditions,measurement,value
N#Cc1ccc(/C=C/c2nc3ccccc3c(=O)n2-c2cccc([N+](=O)[O-])c2)cc1,Enterococcus faecium,"microbial growth, broth dilution",NCTC7171,,MIC,> 128 mg/L
COC(=O)c1cc(-c2cccc(NC(=O)Nc3ccc(F)c(F)c3)c2)on1,Mycobacteroides chelonae,"microbial growth, broth dilution",ATCC35752,48 h,MIC,> 64 mg/L
Cc1cc(Cc2ccccc2)n(O)c(=O)c1,Candida albicans,microbial growth,ATCC90028,,MIC80,1.2 µM
O=c1c2ccccc2nc(/C=C/c2ccc3c(c2)OCO3)n1-c1cccc(O)c1,Enterococcus faecium,"microbial growth, broth dilution",NCTC7171,,MIC,> 128 mg/L
O=C(O)CSc1ncnc2cc(-c3cc4ccccc4s3)sc12,Murine coronavirus,viral replication,,"1 µM, 10 h",inhibition,-36%
COC(=O)c1cc(-c2cccc(NC(=S)Nc3ccc(F)cc3F)c2)on1,Mycobacteroides chelonae,"microbial growth, broth dilution",ATCC35752,48 h,MIC,16 mg/L
Nc1ccc(/C=C/c2nc3ccccc3c(=O)n2-c2cccc(O)c2)cc1,Enterococcus faecium,"microbial growth, broth dilution",NCTC7171,,MIC,> 128 mg/L
CC(=O)Oc1cccc2c1[nH]c1c(C3=C[C@@]4(OC(C)=O)CC/C=C\CCCCN5CC[C@@H]3[C@]3(C[C@@H]6/C=C\CCCCN6[C@H]34)C5)nccc12,Mycobacterium intracellulare,microbial killing,,,MBC,> 20 mg/L
O=c1c2ccccc2[se]n1-c1ccccc1,Trypanosoma brucei,parasite growth,,blood stage,EC50,2.97 µM
COC(=O)c1cc(-c2cccc(NC(=S)Nc3ccc(Cl)cc3)c2)on1,Mycobacteroides chelonae,"microbial growth, broth dilution",ATCC35752,48 h,MIC,> 64 mg/L
Cc1cc(C2CCCCC2)n(O)c(=O)c1,Candida albicans,microbial growth,ATCC90028,,MIC80,1.9 µM
CCOC(=O)c1cc(-c2cccc(NC(=O)Nc3ccc(Cl)c(Cl)c3)c2)on1,Mycobacteroides chelonae,"microbial growth, broth dilution",ATCC35752,48 h,MIC,> 64 mg/L
COc1ccc(Cc2cc(C)cc(=O)n2O)cc1,Candida albicans,microbial growth,ATCC90028,,MIC80,2.3 µM
Cl.O[C@]12C=C(c3nccc4c3[nH]c3ccccc34)[C@@H]3CCN(CCCC/C=C\CC1)C[C@@]31C[C@@H]3/C=C\CCCCN3[C@H]12,Mycobacterium intracellulare,"microbial growth, resazurin",ATCC23068,,IC50,0.12 mg/L
COC(=O)c1cc(-c2cccc(NC(=S)Nc3ccccc3)c2)on1,Mycobacteroides chelonae,"microbial growth, broth dilution",ATCC35752,48 h,MIC,> 64 mg/L
O=c1c2ccccc2nc(/C=C/c2cccc(F)c2)n1-c1cccc(O)c1,Enterococcus faecium,"microbial growth, broth dilution",NCTC7171,,MIC,32 mg/L
COC(=O)c1cc(-c2cccc(NC(=O)Nc3ccc(C)c(Cl)c3)c2)on1,Mycobacteroides chelonae,"microbial growth, broth dilution",ATCC35752,48 h,MIC,> 64 mg/L
O=c1c2ccccc2nc(/C=C/c2ccc(F)cc2)n1-c1cccc(O)c1,Enterococcus faecium,"microbial growth, broth dilution",NCTC7171,,MIC,128 mg/L
CCCCCOc1ccc(-c2cc(-c3ccc(C(=O)N[C@H]4C[C@@H](O)[C@@H](O)NC(=O)[C@@H]5[C@@H](O)[C@@H](C)CN5C(=O)[C@H]([C@H](O)CC(N)=O)NC(=O)[C@H]([C@H](O)[C@@H](O)c5ccc(O)c(OS(=O)(=O)O)c5)NC(=O)[C@@H]5C[C@@H](O)CN5C(=O)[C@H]([C@@H](C)O)NC4=O)cc3)no2)cc1,Candida albicans,biofilm formation,,16 µg/mL,inhibition,47%
Cc1ccc(-c2nc3ccccc3c(=O)n2-c2cccc(O)c2)cc1,Enterococcus faecium,"microbial growth, broth dilution",NCTC7171,,MIC,> 128 mg/L
CCC(=O)N1CCN(c2ccc(-n3c(=O)ccc4cnc5ccc(-c6cnc7ccccc7c6)cc5c43)cc2C(F)(F)F)CC1,Plasmodium berghei,"parasite growth, luciferase",human,liver stage,IC50,0.41 µM
